Measurements: ChEMBL document CHEMBL4219023, “Synthesis and biological activity of novel tert-amylphenoxyalkyl (homo)piperidine derivatives as histamine H3R ligands” (Bioorg Med Chem, 2017)
Active and inactive are the calls of the source. No cut-off for these calls is given here.

Assays:
[1] = tested on: Mus musculus; experiment: Neurotoxicity in CF-1 albino mouse assessed as death at 300 mg/kg, ip after 0.5 hrs by rotarod test; format: toxicity, organism-based; details: in vivo
Summary of the method: (§1)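 Anticonvulsant Screening Program (NINDS) Phase 1 neurotoxicity screen in male albino CF-1 mice. Compounds were given i.p. as suspensions in 0.5% methylcellulose at 30, 100 and/or 300 mg/kg, and animals were observed 0.5 h and 4 h after dosing. The rotarod test was scored as number of animals showing toxicity over number tested, with the kind of toxicity recorded: inability to grasp rotorod, death, diarrhea, continuous seizure activity, loss of righting reflex, myoclonic jerks or tremors.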

[2] = tested on: Mus musculus; experiment: Anticonvulsant activity in CF-1 albino mouse assessed as protection against subcutaneous pentetrazole-induced seizures at 100 mg/kg, ip after 0.5 hrs; format: functional, organism-based
[3] = tested on: Mus musculus; experiment: Anticonvulsant activity in CF-1 albino mouse assessed as protection against subcutaneous pentetrazole-induced seizures at 30 mg/kg, ip after 4 hrs; format: functional, organism-based
[4] = tested on: Mus musculus; experiment: Neurotoxicity in CF-1 albino mouse assessed as diarrhea at 300 mg/kg, ip after 0.5 hrs by rotarod test; format: toxicity, organism-based; details: in vivo; summary of the method: as §1
[5] = tested on: Mus musculus; experiment: Anticonvulsant activity in CF-1 albino mouse assessed as protection against maximal electroshock-induced seizures at 30 mg/kg, ip after 0.5 hrs; format: functional, organism-based
Summary of the method: (§2)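 Male CF-1 albino mice received compound i.p. as a suspension in 0.5% methylcellulose (30, 100 or 300 mg/kg). Maximal electroshock seizure test read 0.5 h and 4 h after dosing. Result given as animals protected/animals tested.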

[6] = tested on: Mus musculus; experiment: Anticonvulsant activity in CF-1 albino mouse assessed as protection against maximal electroshock-induced seizures at 100 mg/kg, ip after 0.5 hrs; format: functional, organism-based; summary of the method: as §2
[7] = target: T1, Histamine H3 receptor (Homo sapiens, UniProt Q9Y5N1); experiment: Displacement of [3H]Nalpha-Methylhistamine from recombinant human histamine H3 receptor expressed in HEK293 cell membranes after 90 mins by liquid scintillation counting analysis
T1 sequence (Q9Y5N1 whole entry): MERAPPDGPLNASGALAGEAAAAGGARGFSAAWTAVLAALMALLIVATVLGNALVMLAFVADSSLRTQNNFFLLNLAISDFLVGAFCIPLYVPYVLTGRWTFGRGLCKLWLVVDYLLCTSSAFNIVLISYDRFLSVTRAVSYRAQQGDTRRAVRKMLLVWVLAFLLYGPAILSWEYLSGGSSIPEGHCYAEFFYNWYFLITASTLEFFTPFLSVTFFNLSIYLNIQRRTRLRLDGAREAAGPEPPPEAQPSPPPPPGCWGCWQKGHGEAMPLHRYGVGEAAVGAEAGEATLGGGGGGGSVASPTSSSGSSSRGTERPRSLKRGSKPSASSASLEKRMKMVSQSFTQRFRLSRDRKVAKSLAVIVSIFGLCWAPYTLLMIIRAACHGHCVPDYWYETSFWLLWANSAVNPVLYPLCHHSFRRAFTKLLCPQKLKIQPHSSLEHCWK

[8] = tested on: Mus musculus; experiment: Anticonvulsant activity in CF-1 albino mouse assessed as protection against subcutaneous pentetrazole-induced seizures at 30 mg/kg, ip after 0.5 hrs; format: functional, organism-based
[9] = tested on: Mus musculus; experiment: Anticonvulsant activity in CF-1 albino mouse assessed as protection against maximal electroshock-induced seizures at 100 mg/kg, ip after 4 hrs; format: functional, organism-based; summary of the method: as §2
[10] = tested on: Mus musculus; experiment: Anticonvulsant activity in CF-1 albino mouse assessed as protection against maximal electroshock-induced seizures at 30 mg/kg, ip after 4 hrs; format: functional, organism-based; summary of the method: as §2
[11] = tested on: Mus musculus; experiment: Neurotoxicity in CF-1 albino mouse assessed as death at 300 mg/kg, ip after 0.5 hrs by rotarod test; details: in vivo
[12] = tested on: Mus musculus; experiment: Neurotoxicity in CF-1 albino mouse at 30 mg/kg, ip after 4 hrs by rotarod test; format: toxicity, organism-based; details: in vivo
Summary of the method: (§3)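 Male CF-1 mice were dosed i.p. with compound suspended in 0.5% methylcellulose (30, 100 or 300 mg/kg). Neurotoxicity was scored by rotarod 0.5 h and 4 h after dosing, as animals showing toxicity/animals tested. Type of toxicity was noted, e.g. inability to grasp the rod, tremors, death.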

[13] = tested on: Mus musculus; experiment: Neurotoxicity in CF-1 albino mouse assessed as continuous seizure activity at 300 mg/kg, ip after 0.5 hrs by rotarod test; format: toxicity, organism-based; details: in vivo; summary of the method: as §1
[14] = tested on: Mus musculus; experiment: Anticonvulsant activity in CF-1 albino mouse assessed as protection against subcutaneous pentetrazole-induced seizures at 300 mg/kg, ip after 0.5 hrs; format: functional, organism-based
[15] = Lipophilicity of compound by RP-TLC analysis; format: physicochemical; details: methanol:acetic acid:water
Summary of the method: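 Reversed-phase TLC on RP-18 plates with methanol:acetic acid:water mobile phase (acid constant at 10%, methanol 85–55% in 5% steps). Spots visualised with iodine. RM values were derived from Rf and extrapolated to zero methanol to give RM0.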

[16] = tested on: Mus musculus; experiment: Neurotoxicity in CF-1 albino mouse assessed as unable to grasp at 30 mg/kg, ip after 0.5 hrs by rotarod test; format: toxicity, organism-based; details: in vivo, 100 mg/kg, in the assay text read “100 mg/kg” for “30 mg/kg”; summary of the method: as §3
[17] = target: T1, Histamine H3 receptor; experiment: Displacement of [125I]Iodoproxyfan from recombinant human histamine H3 receptor expressed in CHOK1 cell membranes after 90 mins
Summary of the method: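 Membranes of CHO-K1 cells expressing hH3R were incubated 90 min at 25 °C, shaken at 250 rpm, with [125I]iodoproxyfan (16–50 pM) and test compound. Nonspecific binding was defined with 1 μM imetit. Separation by filtration on PEI-treated GF/B filters. Ki obtained from IC50 by Cheng-Prusoff.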

[18] = tested on: Mus musculus; experiment: Anticonvulsant activity in CF-1 albino mouse assessed as protection against subcutaneous pentetrazole-induced seizures at 100 mg/kg, ip after 4 hrs; format: functional, organism-based
[19] = tested on: Mus musculus; experiment: Anticonvulsant activity in CF-1 albino mouse assessed as protection against maximal electroshock-induced seizures at 300 mg/kg, ip after 0.5 hrs; format: functional, organism-based; summary of the method: as §2
[20] = tested on: Mus musculus; experiment: Anticonvulsant activity in CF-1 albino mouse assessed as protection against maximal electroshock-induced seizures at 300 mg/kg, ip after 4 hrs; format: functional, organism-based; summary of the method: as §2
[21] = tested on: Mus musculus; experiment: Neurotoxicity in CF-1 albino mouse assessed as diarrhea at 100 mg/kg, ip after 0.5 hrs by rotarod test; format: toxicity, organism-based; details: in vivo; summary of the method: as §1
[22] = Drug metabolism in pooled human liver microsomes assessed as 2-(4-(5-(azepan-1-yl)pentyloxy)phenyl)propan-1-ol metabolite formation at 50 uM after 2 hrs in presence of NADPH by LC/MS analysis; format: ADME, microsome
Summary of the method: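 Pooled human liver microsomes (1 mg/ml) in 0.1 M Tris-HCl pH 7.4 with compound at 50 μM. After 5 min preincubation at 37 °C, reaction was started with NADPH regeneration system and run 2 h at 37 °C. Stopped with cold methanol and centrifuged. Supernatant analysed by UPLC-ESI tandem quadrupole MS.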

[23] = tested on: HEK293; experiment: Cytotoxicity against HEK293 cells assessed as reduction in cell viability after 48 hrs by EZ4U Non-radioactive cell proliferation assay; format: cell-based; details: Homo sapiens, HEK293, 48 h
Summary of the method: (§4)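 IMR-32 cells (2×10^4/well) or HEK-293 cells (1.5×10^4/well) in DMEM with 10% FBS were preincubated 24 h at 37 °C, 5% CO2. Compounds from 25 mM DMSO stocks were added at final 0.01–250 μM, with DMSO ≤1%. After 48 h, EZ4U label was added for 5 h and absorbance read at 492 nm.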

[24] = target: CYP3A4 (Homo sapiens, UniProt P08684); experiment: Activation of recombinant human CYP3A4 using Luciferin-BE as substrate at 25 uM in presence of NADPH by P450-Glo luminescence assay relative to control; format: ADME; details: recombinant human CYP3A4, probe Luciferin-PPXE, in the assay text read “Luciferin-PPXE” for “Luciferin-BE”, read-out: Activity
CYP3A4, sequence (P08684 whole entry): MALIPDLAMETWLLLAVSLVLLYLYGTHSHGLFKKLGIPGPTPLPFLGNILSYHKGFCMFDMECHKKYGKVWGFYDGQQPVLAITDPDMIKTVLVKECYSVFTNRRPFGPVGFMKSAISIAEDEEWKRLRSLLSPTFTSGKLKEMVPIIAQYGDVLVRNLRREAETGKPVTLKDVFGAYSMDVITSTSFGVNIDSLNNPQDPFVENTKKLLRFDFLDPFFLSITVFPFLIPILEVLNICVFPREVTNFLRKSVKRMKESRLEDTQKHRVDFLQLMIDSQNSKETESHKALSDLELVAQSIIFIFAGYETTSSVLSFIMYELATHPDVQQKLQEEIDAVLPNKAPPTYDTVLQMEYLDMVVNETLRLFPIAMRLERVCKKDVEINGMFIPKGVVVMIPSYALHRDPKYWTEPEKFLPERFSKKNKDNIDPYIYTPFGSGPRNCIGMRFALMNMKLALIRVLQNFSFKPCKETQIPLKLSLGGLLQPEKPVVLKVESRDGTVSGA
Summary of the method: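 Recombinant human CYP3A4 P450-Glo luminescence assay: enzyme converts luciferin substrate to D-luciferin, then firefly luciferase is added and light output read as a measure of CYP3A4 activity. Final ligand concentrations 0.025–25 μM.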

[25] = Safety index, ratio of compound IC50 to doxorubicin IC50 for human IMR32 cells after 48 hrs by EZ4U Non-radioactive cell proliferation assay; format: ADME, cell-based; details: IMR-32 cells, read-out: Ratio IC50
[26] = Safety index, ratio of compound IC50 to doxorubicin IC50 for HEK293 cells after 48 hrs by EZ4U non-radioactive cell proliferation assay; format: ADME, cell-based; details: human, read-out: Ratio IC50
[27] = tested on: IMR-32; experiment: Cytotoxicity against human IMR32 cells assessed as reduction in cell viability after 48 hrs by EZ4U Non-radioactive cell proliferation assay; format: cell-based; details: IMR-32, 48 h; summary of the method: as §4
[28] = tested on: Mus musculus; experiment: Neurotoxicity in CF-1 albino mouse at 30 mg/kg, ip after 0.5 hrs by rotarod test; format: toxicity, organism-based; details: in vivo; summary of the method: as §3
[29] = tested on: Rattus norvegicus; experiment: Anticonvulsant activity in albino Sprague-Dawley rat assessed as protection against maximal electroshock-induced seizures at 30 mg/kg, po after 0.5 to 4 hrs; format: functional, organism-based
Summary of the method: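 Male Sprague-Dawley rats, four per group, were given compound orally at a fixed 30 mg/kg in 0.5% methylcellulose suspension. Maximal electroshock test was read at 0.5 h and 4 h.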

[30] = tested on: Mus musculus; experiment: Neurotoxicity in CF-1 albino mouse at 100 mg/kg, ip after 4 hrs by rotarod test; format: toxicity, organism-based; details: in vivo; summary of the method: as §3
[31] = tested on: Mus musculus; experiment: Anticonvulsant activity in CF-1 albino mouse assessed as protection against subcutaneous pentetrazole-induced seizures at 300 mg/kg, ip after 4 hrs; format: functional, organism-based
[32] = tested on: Mus musculus; experiment: Neurotoxicity in CF-1 albino mouse assessed as continuous seizure activity at 100 mg/kg, ip after 0.5 hrs by rotarod test; format: toxicity, organism-based; details: in vivo; summary of the method: as §1
[33] = tested on: Mus musculus; experiment: Neurotoxicity in CF-1 albino mouse assessed as tremor at 30 mg/kg, ip after 0.5 hrs by rotarod test; format: toxicity, organism-based; details: in vivo, 100 mg/kg, in the assay text read “100 mg/kg” for “30 mg/kg”; summary of the method: as §3

Row | Structure (SMILES) | Activity [2] | Activity [3] | Activity [5] | Activity [6] | Activity [8] | Activity [9] | Activity [10] | Activity [11] | Activity [12] | Activity [14] | Rm [15] | Ki [17] [nM] | Activity [18] | Activity [19] | further results
1 | CCC(C)(C)c1ccc(OCCCCN2CCC(C)CC2)cc1.O=C(O)C(=O)O | Active | inactive | Active | Active | inactive | inactive | inactive | Toxic | Non-Toxic | Active |  |  |  |  | Activity [1]: Toxic; Activity [4]: Toxic; Ki [7]: 238 nM; Activity [13]: Toxic
2 | CCC(C)(C)c1ccc(OCCCCCCN2CCCCCC2)cc1.O=C(O)C(=O)O | inactive | inactive | inactive | Active | inactive | inactive | inactive | Toxic | Non-Toxic |  | 2.567 | 41.2 | inactive |  | Activity [16]: Toxic
3 | CCC(C)(C)c1ccc(OCCCCCCCN2CCCC(C)C2)cc1.O=C(O)C(=O)O (centres undefined) | inactive | inactive | inactive |  | inactive | Active | inactive |  | Non-Toxic | inactive | 2.983 | 36.6 | inactive | Active | Activity [20]: inactive
4 | CCC(C)(C)c1ccc(OCCCCN2CCCCCC2)cc1.O=C(O)C(=O)O |  |  | inactive | Active |  | Active | inactive | Toxic | Non-Toxic |  | 2.292 |  |  |  | Activity [1]: Toxic; Activity [4]: Toxic; Activity [21]: Toxic; Ki [7]: 68 nM
5 | CCC(C)(C)c1ccc(OCCCCCN2CCCCCC2)cc1.O=C(O)C(=O)O | inactive | inactive | Active | Active | inactive |  | inactive |  | Non-Toxic |  | 2.389 | 21.4 | inactive |  | Drug metabolism [22]: Metabolite_Detected; IC50 [23]: 39.5 µM; activity at 25 µM [24]: 76%; selectivity ratio at 48 h [25]: > 1000; selectivity ratio at 48 h [26]: 50 to 90; IC50 [27]: 12.3 µM; Activity [28]: Non-Toxic
6 | CCC(C)(C)c1ccc(OCCCCCCCCN2CCCC(C)C2)cc1.O=C(O)C(=O)O (centres undefined) | inactive | inactive | inactive |  | inactive | Active | inactive |  | Non-Toxic | inactive | 3.562 | 121 | inactive | Active | Activity [29]: inactive; Activity [30]: Non-Toxic; Activity [31]: inactive; Activity [28]: Non-Toxic
7 | CCC(C)(C)c1ccc(OCCCCCCN2CCCC(C)C2)cc1.O=C(O)C(=O)O (centres undefined) | inactive | inactive | Active | Active | inactive | Active | inactive | Toxic | Non-Toxic |  | 2.521 | 33.8 | inactive | Active | Activity [32]: Toxic; Activity [33]: Toxic
